Test results from ChEMBL document CHEMBL1141076 (J Med Chem, 2005).

Columns and labels:
[1] = target: T1, Cyclic nucleotide-gated channel alpha-1 (Bos taurus, UniProt Q00194); assay: Apparent dissociation constant against Cyclic nucleotide gated channel alpha 1 at +40 mV
T1 sequence (Q00194 whole entry): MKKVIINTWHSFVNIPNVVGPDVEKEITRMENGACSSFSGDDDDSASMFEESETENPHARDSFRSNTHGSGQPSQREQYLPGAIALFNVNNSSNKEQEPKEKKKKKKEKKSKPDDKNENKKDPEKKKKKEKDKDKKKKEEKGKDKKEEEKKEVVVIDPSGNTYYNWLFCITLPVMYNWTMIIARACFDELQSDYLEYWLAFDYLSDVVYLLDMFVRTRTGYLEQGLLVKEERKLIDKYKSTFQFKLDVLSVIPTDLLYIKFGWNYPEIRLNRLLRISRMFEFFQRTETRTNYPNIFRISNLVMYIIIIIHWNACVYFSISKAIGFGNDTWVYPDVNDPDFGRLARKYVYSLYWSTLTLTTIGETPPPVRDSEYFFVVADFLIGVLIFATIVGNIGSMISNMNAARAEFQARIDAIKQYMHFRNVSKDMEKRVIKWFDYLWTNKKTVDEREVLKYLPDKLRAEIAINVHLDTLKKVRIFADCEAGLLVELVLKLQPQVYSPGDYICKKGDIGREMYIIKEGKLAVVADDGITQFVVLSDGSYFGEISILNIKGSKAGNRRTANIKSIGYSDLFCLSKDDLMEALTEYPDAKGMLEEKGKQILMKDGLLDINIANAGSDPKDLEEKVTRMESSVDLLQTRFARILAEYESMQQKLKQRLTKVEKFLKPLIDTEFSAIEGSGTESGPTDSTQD
How it was run: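 Bovine CNGA1 cRNA injected (5-25 ng) into Xenopus oocytes kept at 18 °C; inside-out excised patches recorded 1-6 days later at room temperature. Identical pipet/bath solution: 130 mM NaCl, 2 mM HEPES, 1 mM EGTA, 0.02 mM EDTA, pH 7.6. Blocker added to bath with saturating cGMP; steps -80 to +40 mV. End-of-pulse current corrected for ion accumulation/depletion. KD from I+D/I-D = KD/(KD+[D]).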

[2] = target: T1, Cyclic nucleotide-gated channel alpha-1; assay: Apparent dissociation constant against Cyclic nucleotide gated channel alpha 1 at 0 mV
How it was run: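 CNGA1 (bovine) expressed in Xenopus oocytes from 5-25 ng cRNA; inside-out patches at room temperature in symmetrical 130 mM NaCl, 2 mM HEPES, 1 mM EGTA, 0.02 mM EDTA, pH 7.6, saturating cGMP with blocker in bath. Depolarizations -80 to +60 mV in 10 mV steps. Fraction of current remaining fitted with Woodhull equation, giving KD at 0 mV and zδ.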

SMILES: CCCCNc1ccc(C(=O)OCC[N+](C)(C)CCCNCCCN)cc1
- Kd [1]: 3e-05 µM
- Kd [2]: 0.0069 µM

SMILES: CCCCNc1ccc(C(=O)OCC[N+](C)(C)CCCC)cc1
- Kd [1]: 3.1 µM
- Kd [2]: 5.4 µM

SMILES: CCCCNc1ccc(C(=O)OCC[N+](C)(C)CCCN)cc1
- Kd [1]: 0.074 µM
- Kd [2]: 1.4 µM

SMILES: CN(C)CCOC(=O)c1ccc(NCCCCN)cc1
- Kd [1]: 210 µM
- Kd [2]: 970 µM

SMILES: CC(=O)NCCCCNc1ccc(C(=O)OCCN(C)C)cc1
- Kd [1]: 2500 µM
- Kd [2]: 4000 µM

SMILES: CN(C)CCOC(=O)c1ccc(N)cc1
- Kd [1]: 2300 µM
- Kd [2]: 10000 µM
